This is a sample that favours compounds with a hit; in the whole collection about 3.9% have one here.
HSF-1 act – increases HSF-1 driven luciferase reporter signal | NIH3T3-HGL HSF-1 luciferase reporter, MG132, 8 h; 100% = twice DMSO control signal | activation, % at 9 µM | 1.7% of 300,000 active | AID 504408;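 active = mean replicate activation of at least 50% with a set share of replicates each reaching 50%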
HCV core dimer – HCV core protein dimerization inhibition. TR-FRET GST/Flag-core106 dimerization, 1536-well. inhibition, % at 5 µM. 0.33% of 300,000 active;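 active = inhibition above the mean of all tested compounds plus 3 SD, set per screening campaign, cut at about 45% in these data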
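System: GST/Flag-tagged HCV core106 proteins. Incubation: compound-protein-antibody incubation 4 h at 22.5 °C. Technique: HTRF with 340 nm excitation, 617/671 nm emission. Medium: KF-containing HEPES buffer, pH 7.45, DTT, CHAPS, BSA. Read-out: inhibition (%) from 671 over 617 nm ratio. Also added: Eu(K)-anti-GST 90 ng/mL plus XL665-anti-Flag 1 µg/mL.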
HSP90 refold inh – HSP90 refolding inhibition in rabbit reticulocyte lysate | luciferase refolding luminescence, 3 h | inhibition, % at 5.6 µM | 0.91% of 290,000 active;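 active = inhibition above the screen-wide mean plus 3 SD, computed separately per campaign, cut at about 16% in these data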;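 note: inhibitors lower the luminescence because luciferase stays unfolded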
FID counter – fluorescent intercalator displacement, NS3 helicase counter-screen; DNA fluorescent intercalator displacement, fluorescence; inhibition, % at 7.9 µM; 0.17% of 290,000 active; AID 1845; in the data active = inhibition above about 37%;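 note: higher means more ethidium bromide displaced from hairpin DNA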
HSF1 inhib – HSF1 inhibition; NIH3T3-HGL HSE-luciferase, MG132-induced, luminescence 8 h; active compounds read low; activity change, negative = inhibition, % at 7.5 µM (by protocol); 0.77% of 300,000 active; AID 2098;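 active = more than half of replicate wells show activity change below -50%, luminescence cut by over half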;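 note: luciferase reports HSF-1 transcriptional activity via heat shock element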
HCV NS3 hel inh – blocks Hepatitis C virus NS3 helicase unwinding | NS3 helicase DNA unwinding, Cy5 molecular beacon fluorescence | inhibition, % at 10.9 µM | 0.56% of 290,000 active | AID 1800;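 active = inhibition above the mean of all tested compounds plus 3 SD, set per campaign, cut at about 35% in these data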
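Control set: DMSO versus 110 µM thioflavine S; Material: NS3 helicase fragment of HCV; Measured by: Cy5 fluorescence at 0 and 60 min, beacon hairpin quenching; Read-out basis: percent inhibition from t60/t0 fluorescence ratio; Times: reaction time 60 min, 25 °C; Repeats: single replicate; Compound dosing: single dose, 10.9 µM nominal final, DMSO 0.8% final.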
A number is an active result; - = inactive; . = no result given.

SMILES	HSF-1 act	HCV core dimer	HSP90 refold inh	FID counter	HSF1 inhib	HCV NS3 hel inh
CCC(C)C(=O)Nc1nc(C)c(-c2csc(Nc3ccccc3OC)n2)s1 (centres undefined)	-	-	-	-	-	-
CN(C)S(=O)(=O)c1cccc(NC(=O)c2ccncc2)c1	-	-	-	-	-	-
O=C(CSc1n[nH]c(=O)n1-c1ccc2c(c1)OCCO2)Nc1ccccc1	-	-	-	-	-	-
c1cncc(-c2nnc(SCc3nc4ccccc4[nH]3)o2)c1	-	-	-	-	-68	-
Cc1ccc(OC(=O)c2ccc3nc(C)sc3c2)cc1	-	-	-	-	-62	-
Cn1cc(/C=C2/SC(=O)N(c3ccccc3)C2=O)c2ccccc21	-	-	-	-	-	-
COc1ccc(NC(=O)CCN2CCN(S(=O)(=O)c3ccc(OC)cc3)CC2)cc1	-	-	-	-	-91	-
Clc1ccc(OCc2nc(-c3ccncc3)no2)c(Br)c1	85	-	-	-	-	-
Cc1ccc(-c2nc(NCCN3CCOCC3)c3ccccc3n2)cc1	-	-	-	46	-	-
O=c1ccc2ccc(Oc3ccc([N+](=O)[O-])cc3[N+](=O)[O-])cc2o1	68	-	-	-	-	-
Cc1ccc(C(=O)Nc2ccc(N3CCN(S(C)(=O)=O)CC3)cc2)cc1C	-	-	-	-	-	-
COc1ccc(N(CC(=O)NCc2ccc3c(c2)OCO3)C(=O)CCC(=O)Nc2ccccn2)cc1	-	-	-	-	-	-
Cc1nnc(NC(=O)CSc2nnc3c(n2)[nH]c2ccc(Br)cc23)s1	-	-	-	-	-	-
C[C@H]1CCC(=O)N([C@H](COc2ccccc2)Cc2ccccc2)CC1	-	-	-	-	-	-
Cc1sc2nc(CSc3cccc(C(F)(F)F)c3)[nH]c(=O)c2c1C	82	-	-	-	-	-
CCCCn1c(N)c(N(CCOC)C(=O)CC(NC(=O)c2ccccc2)c2ccccc2)c(=O)[nH]c1=O (centres undefined)	-	-	.	.	-	.
N#Cc1cc([N+](=O)[O-])ccc1Oc1cccc(/C=N/NC(=O)c2cccc(Cl)c2)c1	-	50	-	-	-	-
Nc1nonc1N/N=C/c1c(O)ccc2ccccc12	62	-	-	-	-	-
CCOC(=O)C(=O)/C(C#N)=C/Nc1ccccc1	52	-	-	-	-	-
CCc1nc(SCC(=O)NCCc2ccc(OC)c(OC)c2)c2c(=O)n(C)c(=O)n(C)c2n1	-	-	.	.	-78	.
O=C(N/N=C/C(Br)=C\c1ccccc1)c1cccs1	101	-	-	-	-	-
COc1cc(/C=C/C(=O)c2ccc(Cl)s2)cc(OC)c1O	174	-	-	-	-	-
CC(=O)c1cnn(-c2ccccc2)c1C	-	-	-	-	-	-
Cc1cccc(/C=N\NC(=O)c2ccc(Cl)cc2)c1O	259	-	-	-	-	-
COC(=O)C(=Cc1ccc(OCc2ccc([N+](=O)[O-])cc2)c(OC)c1)C(=O)OC	278	-	-	-	-	-
SMILES	HSF-1 act	HCV core dimer	HSP90 refold inh	FID counter	HSF1 inhib	HCV NS3 hel inh
COCCSc1ccccc1C(=O)Nc1ccc(S(=O)(=O)N2CCOCC2)cc1	-	.	-	-	-	-
Cc1ccsc1/C=N/NC(=O)CO	-	-	-	-	-	-
CCOC(=O)C1CCCN(C(=O)c2sc3nc(C)nc(N(CC)CC)c3c2C)C1 (centres undefined)	57	-	-	-	-	-
CN(C(=O)C1CCC(=O)N(C2CC2)C1)C1CCCCC1 (centres undefined)	-	-	-	-	-	-
CCCNC(=O)CN1C(=O)NC(Cc2c[nH]c3ccccc23)C1=O (centres undefined)	-	-	-	-	-	-
O=[N+]([O-])c1cccc(-c2nc(-c3ccccn3)no2)c1	54	-	-	-	-	-
COc1ccc(C2Nc3ccccc3C(=O)N2Cc2ccco2)cc1COc1ccccc1F (centres undefined)	76	46	-	-	-	-
Cc1ccc(NC(=O)Nc2ccc([N+](=O)[O-])cc2)nc1	-	-	-	-	-	-
COc1ccc(OC)c(N(CC(=O)N2CCC(C)CC2)S(=O)(=O)c2ccccc2)c1	60	-	-	-	-	-
COc1ccc(C(=O)N2CCCC(c3nc(-c4ccc(OC)c(OC)c4)no3)C2)c(OC)c1 (centres undefined)	-	-	-	-	-	-

Compound activity as filed in PubChem BioAssay.
